Test results published in article PMC3747510 (Scientific Reports, 2013).
Substitutions are numbered along the chain they refer to.

Key:
Assay type in all cases: biochemical
SpLeuRS = target: T1, SpLeuRS (Streptococcus pneumoniae serotype 4, UniProt Q97SS0); test: Post-transfer editing; conditions: 5 or 50 μM ZCL039, 1 μM [3H]Met-SptRNALeu
T1 sequence (Q97SS0 1-833): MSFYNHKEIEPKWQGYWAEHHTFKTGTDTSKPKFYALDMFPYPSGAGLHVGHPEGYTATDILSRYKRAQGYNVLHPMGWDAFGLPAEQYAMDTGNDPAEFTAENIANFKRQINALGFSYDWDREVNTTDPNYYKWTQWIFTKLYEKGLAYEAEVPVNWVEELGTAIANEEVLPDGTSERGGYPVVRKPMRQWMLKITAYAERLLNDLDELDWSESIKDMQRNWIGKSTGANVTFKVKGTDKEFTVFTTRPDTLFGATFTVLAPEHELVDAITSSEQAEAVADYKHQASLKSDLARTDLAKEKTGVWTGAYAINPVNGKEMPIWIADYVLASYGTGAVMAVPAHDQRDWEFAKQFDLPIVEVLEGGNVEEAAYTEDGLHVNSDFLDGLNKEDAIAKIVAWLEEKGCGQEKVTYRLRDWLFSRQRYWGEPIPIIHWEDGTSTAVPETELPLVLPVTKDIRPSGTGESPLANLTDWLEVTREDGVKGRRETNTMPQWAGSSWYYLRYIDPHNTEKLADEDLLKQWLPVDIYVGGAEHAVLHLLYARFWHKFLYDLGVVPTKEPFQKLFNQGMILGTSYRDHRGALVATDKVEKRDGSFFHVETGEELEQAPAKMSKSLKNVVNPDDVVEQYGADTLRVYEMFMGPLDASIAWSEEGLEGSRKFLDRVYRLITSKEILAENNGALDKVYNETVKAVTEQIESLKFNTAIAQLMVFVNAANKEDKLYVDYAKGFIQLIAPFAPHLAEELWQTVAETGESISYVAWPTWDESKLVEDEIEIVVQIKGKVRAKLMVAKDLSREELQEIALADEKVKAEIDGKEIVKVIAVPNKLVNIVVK
In short: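 Enzyme and test compound were preincubated 20 min. Substrate was mischarged with the EcLeuRS-D345A editing mutant (30 min, 37°C), then acid-phenol extracted. Controls: DMSO, and no-enzyme spontaneous hydrolysis. Means of three experiments.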

Human cytosolic LeuRS = Human cytosolic LeuRS (Homo sapiens, UniProt Q9P2J5); test: Aminoacylation inhibition
In short: (§1)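 Human cytosolic or mitochondrial LeuRS, expressed in E. coli. Aminoacylation run at 30°C. At least six test-compound concentrations were tested, with enzyme amount set to form 10 pmol Leu-tRNALeu in 5 min. IC50 was taken from a fitted dose-response curve, as the mean of at least two independent experiments.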

SpLeuRS D344A = target: T2, SpLeuRS D344A (Streptococcus pneumoniae serotype 4, UniProt Q97SS0, D344A); test: Aminoacylation by SpLeuRS D344A mutant; conditions: 50 μM ZCL039
T2 sequence (Q97SS0 1-833 D344A): T1 sequence (Q97SS0 1-833) with D344A
In short: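 Aminoacylation at 37°C, started with 4 mM ATP. Point mutants were made by site-directed mutagenesis. The MmLinker chimera has CP1 Lys226–Thr411 replaced by a nonapeptide. Means of three independent experiments.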

[1] = target: T3, Human mitochondrial LeuRS (Homo sapiens, UniProt Q15031); test: Aminoacylation inhibition
T3 sequence (Q15031 1-903): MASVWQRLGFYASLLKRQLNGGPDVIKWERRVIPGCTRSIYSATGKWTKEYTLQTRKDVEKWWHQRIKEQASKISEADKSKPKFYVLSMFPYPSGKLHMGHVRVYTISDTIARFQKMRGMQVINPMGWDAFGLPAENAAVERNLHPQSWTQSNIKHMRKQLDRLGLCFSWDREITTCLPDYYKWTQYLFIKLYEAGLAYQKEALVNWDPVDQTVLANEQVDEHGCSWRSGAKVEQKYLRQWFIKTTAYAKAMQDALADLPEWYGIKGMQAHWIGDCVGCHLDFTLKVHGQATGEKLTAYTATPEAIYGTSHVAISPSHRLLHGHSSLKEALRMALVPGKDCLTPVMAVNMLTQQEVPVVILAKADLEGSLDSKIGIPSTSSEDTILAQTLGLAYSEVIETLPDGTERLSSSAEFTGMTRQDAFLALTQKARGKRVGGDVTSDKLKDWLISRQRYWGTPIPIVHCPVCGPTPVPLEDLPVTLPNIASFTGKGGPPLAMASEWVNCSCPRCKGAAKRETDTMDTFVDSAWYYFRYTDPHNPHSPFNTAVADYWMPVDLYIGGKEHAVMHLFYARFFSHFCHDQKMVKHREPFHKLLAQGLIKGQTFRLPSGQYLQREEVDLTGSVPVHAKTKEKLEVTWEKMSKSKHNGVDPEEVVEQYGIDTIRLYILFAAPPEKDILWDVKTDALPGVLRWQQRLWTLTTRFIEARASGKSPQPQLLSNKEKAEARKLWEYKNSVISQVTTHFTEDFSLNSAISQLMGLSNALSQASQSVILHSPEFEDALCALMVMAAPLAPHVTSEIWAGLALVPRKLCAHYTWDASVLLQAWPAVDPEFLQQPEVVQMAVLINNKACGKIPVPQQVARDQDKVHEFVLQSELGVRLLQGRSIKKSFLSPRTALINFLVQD
In short: as §1

Sequence of Human cytosolic LeuRS (Q9P2J5 whole entry): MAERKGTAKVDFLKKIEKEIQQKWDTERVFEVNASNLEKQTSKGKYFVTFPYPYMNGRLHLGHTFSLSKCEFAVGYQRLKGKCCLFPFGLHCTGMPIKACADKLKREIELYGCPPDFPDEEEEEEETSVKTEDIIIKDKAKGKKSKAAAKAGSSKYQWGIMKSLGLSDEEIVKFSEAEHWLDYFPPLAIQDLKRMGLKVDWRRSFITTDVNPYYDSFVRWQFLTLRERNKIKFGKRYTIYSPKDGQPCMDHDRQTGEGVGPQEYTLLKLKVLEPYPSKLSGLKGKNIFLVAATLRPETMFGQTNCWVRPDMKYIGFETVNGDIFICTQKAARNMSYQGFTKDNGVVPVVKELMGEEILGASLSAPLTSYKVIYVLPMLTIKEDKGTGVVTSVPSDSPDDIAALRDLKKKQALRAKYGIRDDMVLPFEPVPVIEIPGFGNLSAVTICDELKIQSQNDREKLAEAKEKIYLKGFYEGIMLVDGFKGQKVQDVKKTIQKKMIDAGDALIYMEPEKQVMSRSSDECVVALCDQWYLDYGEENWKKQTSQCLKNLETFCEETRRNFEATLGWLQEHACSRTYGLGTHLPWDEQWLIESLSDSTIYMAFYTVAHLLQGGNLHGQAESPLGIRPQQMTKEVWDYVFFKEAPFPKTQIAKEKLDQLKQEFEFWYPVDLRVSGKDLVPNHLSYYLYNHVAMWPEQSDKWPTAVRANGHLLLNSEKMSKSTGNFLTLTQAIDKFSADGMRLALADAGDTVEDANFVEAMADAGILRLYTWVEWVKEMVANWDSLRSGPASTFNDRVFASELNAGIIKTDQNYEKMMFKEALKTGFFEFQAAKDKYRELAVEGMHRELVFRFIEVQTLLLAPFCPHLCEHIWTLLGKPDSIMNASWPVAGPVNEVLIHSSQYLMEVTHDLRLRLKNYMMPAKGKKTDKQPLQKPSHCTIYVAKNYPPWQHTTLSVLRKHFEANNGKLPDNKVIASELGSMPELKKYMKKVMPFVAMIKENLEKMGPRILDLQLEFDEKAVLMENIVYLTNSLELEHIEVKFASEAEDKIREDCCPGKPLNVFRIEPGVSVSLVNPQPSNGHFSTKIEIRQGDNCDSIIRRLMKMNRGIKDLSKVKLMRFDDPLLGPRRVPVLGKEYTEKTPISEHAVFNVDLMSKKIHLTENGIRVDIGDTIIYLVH

OB1OCc2ccc(C(O)c3ccccc3)cc21 (stereo not drawn) [ZCL039, [6-(1-phenyl-1-hydroxylmethyl)]-1,3-dihydro-1-hydroxy-2,1-benzoxaborole]
Effect on hydrolysis of mischarged Met-SptRNALeu (editing) (SpLeuRS): severely block | IC50 (Human cytosolic LeuRS): > 250 µM | Fold more sensitivity of SpLeuRS than human cytosolic LeuRS (Human cytosolic LeuRS; aminoacylation): over 150 fold | Fold less sensitive than SpLeuRS (Human cytosolic LeuRS; human cytosolic and mitochondrial LeuRSs vs SpLeuRS): approximately 150 fold | Effect of D344A mutation on sensitivity of SpLeuRS to ZCL039 (SpLeuRS D344A): reduced the sensitivity | IC50 [1]: > 250 µM
